Converted amounts (≈) assume the structure as drawn.
How the values were obtained:
[1] = test system: Schistosoma mansoni; test: Antischistosomal activity against Schistosoma mansoni infected in NMRI mouse assessed as reduction in total adult worm burden at 400 mg/kg, po administered as single dose starting on day 49 post-infection and measured at 28 days post treatment relative to control; type: functional; parameters: scale not given: the % may be the effect or the level left
[2] = Kinetic solubility in pH 2.0 0.01M HCl buffer incubated for 30 mins by nephelometry; type: physicochemical; details: read-out: Kinetic_solubility
Method in brief: (§1)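 DMSO stocks (10 mg/mL) diluted into pH 6.5 phosphate buffer or 0.01 M HCl (about pH 2.0) at 1% final DMSO. After 30 min, a solubility range was determined by nephelometry.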

[3] = Partition coefficient, logD of the compound at pH 7.4 by HPLC analysis; type: physicochemical; details: octanol/water
[4] = biological target: Albumin (Homo sapiens, UniProt P02768); test: Protein binding to human albumin by HPLC analysis; type: ADME; details: isolated protein
Method in brief: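 Binding estimated chromatographically using a gradient HPLC method derived from the Valko approach.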

[5] = Kinetic solubility in pH 6.5 phosphate buffer incubated for 30 mins by nephelometry; type: physicochemical; details: read-out: Kinetic_solubility; method in brief: as §1
[6] = Intrinsic clearance in human liver microsomes in presence of NADPH-regenerating system incubated over 60 mins; type: ADME, Microsome; details: read-out: CLH
Method in brief: (§2)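 Compounds incubated at 37 °C with liver microsomes at 0.4 mg/mL protein. Reaction started by adding an NADPH-regenerating system and quenched with acetonitrile containing diazepam internal standard at several time points over 60 min. No-NADPH controls were quenched at 2, 30 and 60 min.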

[7] = Intrinsic clearance in mouse liver microsomes in presence of NADPH-regenerating system incubated over 60 mins; type: ADME, Microsome; details: read-out: CLH; method in brief: as §2
[8] = test system: Schistosoma mansoni; test: Antischistosomal activity against Schistosoma mansoni infected in mouse assessed as reduction in juvenile worm burden at 200 mg/kg, po administered as single dose relative to control; type: functional; parameters: scale not given: the % may be the effect or the level left
Method in brief: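 Female NMRI mice, 4 weeks old, infected subcutaneously with about 100 S. mansoni cercariae. Juvenile-stage treatment was a single oral dose on day 21 post-infection in 7% v/v Tween 80 / 3% v/v ethanol (10 mL/kg). Untreated infected mice (n = 8) served as controls. Necropsy by CO2 21 days post-treatment, with worms picked, sexed and counted.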

[9] = test system: HFF; test: Cytotoxicity in HFF assessed as reduction in cell viability up to 50 uM incubated for 24 hrs by Alamar blue sye based assay; details: human
Method in brief: (§3)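 Cells maintained in D10 medium were grown to confluence, then exposed to increasing compound concentrations (0–100 μM) for 24 h. Alamar blue (10 mM) was then added for 4 h, and viability was read as fluorescence.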

[10] = test system: HEK-293T; test: Cytotoxicity in human HEK293T assessed as reduction in cell viability up to 50 uM incubated for 24 hrs by Alamar blue sye based assay; method in brief: as §3
[11] = test system: U2OS; test: Cytotoxicity in human U2OS assessed as reduction in cell viability up to 50 uM incubated for 24 hrs by Alamar blue sye based assay; method in brief: as §3
[12] = Cytotoxicity in human HC04 assessed as reduction in cell viability up to 50 uM incubated for 24 hrs by Alamar blue sye based assay; method in brief: as §3
[13] = test system: Schistosoma japonicum; test: Antischistosomal activity against Schistosoma japonicum; type: functional, organism-based
[14] = test system: Schistosoma mansoni; test: Antischistosomal activity against Schistosoma mansoni; type: functional, organism-based
[15] = test system: Schistosoma japonicum; test: Antischistosomal activity against Schistosoma japonicum infected in mouse assessed as reduction in adult worm burden at 400 mg/kg, po administered as single dose relative to control; type: functional; parameters: scale not given: the % may be the effect or the level left
[16] = test system: Schistosoma mansoni; test: Antischistosomal activity against Schistosoma mansoni infected in mouse assessed as reduction in adult worm burden at 400 mg/kg, po administered as single dose relative to control; type: functional; parameters: scale not given: the % may be the effect or the level left
[17] = test system: Schistosoma haematobium; test: Antischistosomal activity against Schistosoma haematobium infected in mouse assessed as reduction in adult worm burden at 400 mg/kg, po administered as single dose relative to control; type: functional; parameters: scale not given: the % may be the effect or the level left

Albumin, sequence (P02768 whole entry): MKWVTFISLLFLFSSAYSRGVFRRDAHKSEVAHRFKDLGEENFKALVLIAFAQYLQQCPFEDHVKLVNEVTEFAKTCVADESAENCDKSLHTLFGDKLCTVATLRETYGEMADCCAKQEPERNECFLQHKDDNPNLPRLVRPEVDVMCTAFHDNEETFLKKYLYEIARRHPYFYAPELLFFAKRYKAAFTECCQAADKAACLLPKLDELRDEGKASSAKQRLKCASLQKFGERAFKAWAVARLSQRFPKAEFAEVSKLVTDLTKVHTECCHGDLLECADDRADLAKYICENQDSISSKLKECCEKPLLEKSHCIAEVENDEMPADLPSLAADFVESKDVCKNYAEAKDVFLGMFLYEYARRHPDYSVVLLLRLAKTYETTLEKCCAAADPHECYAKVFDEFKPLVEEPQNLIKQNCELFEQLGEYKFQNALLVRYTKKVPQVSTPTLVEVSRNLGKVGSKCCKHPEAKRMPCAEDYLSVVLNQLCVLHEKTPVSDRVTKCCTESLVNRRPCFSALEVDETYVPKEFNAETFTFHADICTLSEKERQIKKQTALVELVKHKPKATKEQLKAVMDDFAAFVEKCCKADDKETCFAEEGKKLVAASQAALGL

Row | SMILES | Activity [1] [%] | solubility kinetic at 0.5 h [2] [µg/mL] | logD [3] | PPB [4] [%] | solubility kinetic at 0.5 h [5] [µg/mL] | microsomal CLint [6] [µL/min/mg] | microsomal CLint [7] [µL/min/mg] | Activity [8] [%] | Activity [9] | Activity [10] | Activity [11] | Activity [12] | IC50 [13] [µM] | IC50 [14] [µM] | Activity [15] [%] | Activity [16] [%] | Activity [17] [%]
1 | O=C(O)COc1ccc([C@H]2CC[C@]3(CC2)OOC2(O3)C3CC4CC2CC(C3)C4=O)cc1 (some centres not stated) | 24 | 50 to 100 (≈ 117 to 233 µM) | 1.9 | 97.8 | < 1.6 |  |  |  |  |  |  |  |  |  |  |  | 
2 | O=C(O)CCCCOc1ccc([C@H]2CC[C@]3(CC2)OOC2(O3)C3CC4CC(C3)CC2C4)cc1 (some centres not stated) | 51 | < 1.6 | 4 | > 99.5 | < 1.6 | < 7 | 13 |  |  |  |  |  |  |  |  |  | 
3 | CS(=O)(=O)O.NC1C2CC3CC1CC(C2)C31OO[C@]2(CC[C@@H](c3ccc(OCC(=O)O)cc3)CC2)O1 (some centres not stated) | 30 | < 1.6 | 1.4 | 94.2 | 6.3 to 12.5 | 13 | 8 |  |  |  |  |  |  |  |  |  | 
4 | CCOC(=O)COc1ccc([C@H]2CC[C@]3(CC2)OOC2(O3)C3CC4CC(C3)CC2C4)cc1 (some centres not stated) | 60 | < 0.78 | > 5.3 | 98.9 | < 1.6 |  |  |  |  |  |  |  |  |  |  |  | 
5 | O=C(O)c1ccc([C@H]2CC[C@]3(CC2)OOC2(O3)C3CC4CC(C3)CC2C4)cc1 (some centres not stated) |  | < 1.6 | 3 | 98.8 | < 3.1 |  |  | 100 |  |  |  |  |  |  |  |  | 
6 | O=C(O)COc1ccc([C@H]2CC[C@]3(CC2)OOC2(O3)C3CC4CC(C3)CC2C4)cc1Cl (some centres not stated) | 84 | 3.1 to 6.3 (≈ 6.91 to 14 µM) | 3.2 | > 99.5 | < 3.1 | < 7 | 8 |  | Non-Toxic | Non-Toxic | Non-Toxic | Non-Toxic |  |  |  |  | 
7 | O=C(O)c1cc([C@H]2CC[C@]3(CC2)OOC2(O3)C3CC4CC(C3)CC2C4)ccc1O (some centres not stated) | 36 | > 100 | 3 |  | < 1.6 | 108 | 20 |  |  |  |  |  |  |  |  |  | 
8 | CS(=O)(=O)O.O=C(O)CNCc1ccc([C@H]2CC[C@]3(CC2)OOC2(O3)C3CC4CC(C3)CC2C4)cc1 (some centres not stated) | 90 | < 6.3 | 3.3 | 97.6 | < 12.5 | < 7 | 10 |  | Non-Toxic | Non-Toxic | Non-Toxic | Non-Toxic |  |  |  |  | 
9 | CS(=O)(=O)O.CS(=O)(=O)O.O=C(O)CNCc1ccc([C@H]2CC[C@]3(CC2)OOC2(O3)C3CC4CC2CC(C3)N4)cc1 (some centres not stated) | 41 | 50 to 100 | 1.6 |  | > 100 | < 7 | < 7 |  |  |  |  |  |  |  |  |  | 
10 | CC(=O)NC1C2CC3CC1CC(C2)C31OO[C@]2(CC[C@@H](c3ccc(OCC(=O)O)cc3)CC2)O1 (some centres not stated) | 0 | 12.5 to 25 (≈ 26.5 to 53 µM) | 1.8 | 98.2 | 3.1 to 6.3 (≈ 6.57 to 13.4 µM) | 10 | < 7 |  |  |  |  |  |  |  |  |  | 
11 | O=C(O)CN1CCC(Oc2ccc([C@H]3CC[C@]4(CC3)OOC3(O4)C4CC5CC(C4)CC3C5)cc2)CC1 (some centres not stated) | 75 |  |  |  |  | < 7 | < 7 |  | Non-Toxic | Non-Toxic | Non-Toxic | Non-Toxic |  |  |  |  | 
12 | O=C([O-])C1CCN(CCOc2ccc([C@H]3CC[C@]4(CC3)OOC3(O4)C4CC5CC(C4)CC3C5)cc2)CC1.[Na+] (some centres not stated) | 0 | < 1.6 | 3.8 | 98 | 3.1 to 6.3 | < 7 | 9 |  |  |  |  |  |  |  |  |  | 
13 | CC(C)(Oc1ccc([C@H]2CC[C@]3(CC2)OOC2(O3)C3CC4CC(C3)CC2C4)cc1)C(=O)O (some centres not stated) | 48 | 3.1 to 6.3 (≈ 7 to 14.2 µM) | 3.1 | > 99.5 | < 1.6 | < 7 | 7 |  |  |  |  |  |  |  |  |  | 
14 | CS(=O)(=O)NC(=O)COc1ccc([C@H]2CC[C@]3(CC2)OOC2(O3)C3CC4CC(C3)CC2C4)cc1 (some centres not stated) | 53 | 6.3 to 12.5 (≈ 12.8 to 25.4 µM) | 3 |  | < 1.6 | < 7 | 12 |  |  |  |  |  |  |  |  |  | 
15 | O=C(O)CCCOc1ccc([C@H]2CC[C@]3(CC2)OOC2(O3)C3CC4CC(C3)CC2C4)cc1 (some centres not stated) | 55 | < 1.6 | 3.6 | > 99.5 | < 3.1 | < 7 | 8 |  |  |  |  |  |  |  |  |  | 
16 | O=C(O)COc1ccc([C@H]2CC[C@]3(CC2)OOC2(O3)C3CC4CC(C3)CC2C4)cc1C(=O)O (some centres not stated) | 0 | > 100 | 1.9 | 99.1 | < 3.1 | < 7 | 8 |  |  |  |  |  |  |  |  |  | 
17 | O=C(O)COc1ccc([C@H]2CC[C@]3(CC2)OOC2(O3)C3CC4CC2CC(C3)C4O)cc1 (some centres not stated) | 14 | 25 to 50 (≈ 58.1 to 116 µM) | 1.7 | 98.5 | < 1.6 | < 7 | < 7 |  |  |  |  |  |  |  |  |  | 
18 | O=C(O)c1cccc([C@H]2CC[C@]3(CC2)OOC2(O3)C3CC4CC(C3)CC2C4)c1 (some centres not stated) | 63 | < 1.6 | 3 | 98.9 | < 1.6 | 12 | 30 |  |  |  |  |  |  |  |  |  | 
19 | O=C(O)CNC(=O)COc1ccc([C@H]2CC[C@]3(CC2)OOC2(O3)C3CC4CC(C3)CC2C4)cc1 (some centres not stated) | 76 | < 3.1 | 3 | 98.5 | 12.5 to 25 (≈ 26.5 to 53 µM) | < 7 |  |  | Non-Toxic | Non-Toxic | Non-Toxic | Non-Toxic |  |  |  |  | 
20 | O=C(O)COc1c(Cl)cc([C@H]2CC[C@]3(CC2)OOC2(O3)C3CC4CC(C3)CC2C4)cc1Cl (some centres not stated) | 32 | 3.1 to 6.3 (≈ 6.41 to 13 µM) | 3.3 |  | < 3.1 |  |  |  |  |  |  |  |  |  |  |  | 
21 | O=C(O)COc1ccc([C@H]2CC[C@]3(CC2)OOC2(O3)C3CC4CC(C3)CC2C4)cc1 (some centres not stated) |  | 6.3 to 12.5 (≈ 15.2 to 30.2 µM) | 2.9 |  | < 1.6 |  |  | 84 |  |  |  |  | 39 | 44 | 69 | 80 | 86
22 | CS(=O)(=O)O.O=C(O)COc1ccc([C@H]2CC[C@]3(CC2)OOC2(O3)C3CC4CC2CC(C3)N4)cc1 (some centres not stated) | 29 | < 1.6 | 1.3 |  | 3.1 to 6.3 | 35 | 27 |  |  |  |  |  |  |  |  |  | 
23 | CS(=O)(=O)O.O=C(O)C1CN(Cc2ccc([C@H]3CC[C@]4(CC3)OOC3(O4)C4CC5CC(C4)CC3C5)cc2)C1 (some centres not stated) | 43 | < 1.6 |  |  | 6.3 to 12.5 | 7 | 10 |  |  |  |  |  |  |  |  |  | 
24 | O=C(O)COc1ccc([C@H]2CC[C@]3(CC2)OOC2(O3)C3CC4CC2CC(C3)C4(F)F)cc1 (some centres not stated) | 57 | 12.5 to 25 (≈ 27.7 to 55.5 µM) | 2.9 | 99.4 | < 1.6 | 23 | 130 |  |  |  |  |  |  |  |  |  | 
25 | C[C@H]1[C@@H](O)O[C@@H]2O[C@@]3(C)CC[C@H]4[C@H](C)CC[C@@H]1[C@@]24OO3 [ARTENIMOL] | 66 |  |  |  |  |  |  |  |  |  |  |  |  |  |  |  | 

Reference: ChEMBL document CHEMBL4376900, “Structure-Activity Relationship of Antischistosomal Ozonide Carboxylic Acids” (J Med Chem, 2020)
